Test results reported in ChEMBL document CHEMBL1144700, “Synthesis of new N-phenylpyrazole derivatives with potent antimicrobial activity” (2008).
Converted amounts (≈) assume the structure as drawn.

Tests used:
Type in all cases: functional
Candida albicans = test: Antifungal activity against Candida albicans after 24 hrs by agar diffusion test
Method in brief: (§1)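 Disc diffusion: organism culture swabbed dry onto prepared agar plates; sterile 9.6 mm discs soaked in compound solution (stock 0.5 g in 10 ml DMF), dried and laid on the inoculated surface. Standard antimicrobial disc placed at the plate centre. Incubation at 37 °C for 24 h.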

Aspergillus fumigatus [1] = test: Antifungal activity against Aspergillus fumigatus after 24 hrs by agar diffusion test; method in brief: as §1
Pseudomonas aeruginosa = test: Antibacterial activity against Pseudomonas aeruginosa after 24 hrs by agar diffusion test; method in brief: as §1
Staphylococcus aureus = test: Antibacterial activity against Staphylococcus aureus after 24 hrs by agar diffusion test; method in brief: as §1
Aspergillus fumigatus [2] = test: Antifungal activity against Aspergillus fumigatus after 72 hrs
Method in brief: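 Microwell growth assay with conidia from 48 h Sabouraud agar cultures, final 5 × 10³ conidia per well. Medium-only and fluconazole-range controls included. Incubated at 23 °C for 72 h with growth checked every 24 h, then read as absorbance at 620 nm. Each concentration run in triplicate and the experiment repeated three times.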

SMILES	inhibition zone (IZ) (Candida albicans)	inhibition zone (IZ) (Aspergillus fumigatus [1])	inhibition zone (IZ) (Pseudomonas aeruginosa)	inhibition zone (IZ) (Staphylococcus aureus)	MIC (Aspergillus fumigatus [2])
Cc1c(C(=O)/C=C/NNC(N)=S)c(C(=O)Nc2ccccc2)nn1-c1ccccc1	12 mm/mg	0 mm/mg	8 mm/mg	10 mm/mg	–
Cc1c(-c2ccc(Cl)cc2)nn2c(-c3c(C(=O)Nc4ccccc4)nn(-c4ccccc4)c3C)ccnc12	10 mm/mg	0 mm/mg	0 mm/mg	10 mm/mg	–
CN(C/C=C/C#CC(C)(C)C)Cc1cccc2ccccc12 [TERBINAFINE]	10 mm/mg	10 mm/mg	–	–	–
O=C(N[C@H](CO)[C@H](O)c1ccc([N+](=O)[O-])cc1)C(Cl)Cl [CHLORAMPHENICOL]	–	–	20 mm/mg	21 mm/mg	–
CC(=O)c1c(C(=O)Nc2ccccc2)nn(-c2ccccc2)c1C	15 mm/mg	0 mm/mg	17 mm/mg	21 mm/mg	–
Cc1c(C(=O)CBr)c(C(=O)Nc2ccccc2)nn1-c1ccccc1	16 mm/mg	12 mm/mg	20 mm/mg	18 mm/mg	25 µg/mL (≈ 62.8 µM)
Cc1c(-c2ccnc3nncn23)c(C(=O)Nc2ccccc2)nn1-c1ccccc1	12 mm/mg	0 mm/mg	13 mm/mg	13 mm/mg	–
Cc1c(-c2ccon2)c(C(=O)Nc2ccccc2)nn1-c1ccccc1	13 mm/mg	0 mm/mg	13 mm/mg	13 mm/mg	–
Cc1c(-c2ccccc2)nn2c(-c3c(C(=O)Nc4ccccc4)nn(-c4ccccc4)c3C)ccnc12	10 mm/mg	0 mm/mg	0 mm/mg	8 mm/mg	–
C[C@@H]1[C@H](O)[C@@H](C)/C=C/C=C/C=C/C=C/C=C/C=C/C=C/[C@H](O[C@@H]2O[C@H](C)[C@@H](O)[C@H](N)[C@@H]2O)C[C@@H]2O[C@](O)(C[C@@H](O)C[C@@H](O)[C@H](O)CC[C@@H](O)C[C@@H](O)CC(=O)O[C@H]1C)C[C@H](O)[C@H]2C(=O)O [AMPHOTERICIN B]	–	–	–	–	11 µg/mL (≈ 11.9 µM)
Clc1ccc(COC(Cn2ccnc2)c2ccc(Cl)cc2Cl)c(Cl)c1 (centres undefined) [MICONAZOLE]	–	–	–	–	27.5 µg/mL (≈ 66.1 µM)
Cc1c(-c2cnc3ccccc3n2)c(C(=O)Nc2ccccc2)nn1-c1ccccc1	10 mm/mg	0 mm/mg	10 mm/mg	11 mm/mg	–
Cc1c(C(=O)CC2C(=O)CC(C)(C)CC2=O)c(C(=O)Nc2ccccc2)nn1-c1ccccc1	10 mm/mg	0 mm/mg	0 mm/mg	11 mm/mg	–
Cc1c(-c2cc[nH]n2)c(C(=O)Nc2ccccc2)nn1-c1ccccc1	12 mm/mg	0 mm/mg	13 mm/mg	13 mm/mg	–
Cc1c(-c2cnc3sc4ccccc4n23)c(C(=O)Nc2ccccc2)nn1-c1ccccc1	12 mm/mg	0 mm/mg	10 mm/mg	12 mm/mg	–
Cc1c(C(=O)/C=C/N(C)C)c(C(=O)Nc2ccccc2)nn1-c1ccccc1	15 mm/mg	0 mm/mg	14 mm/mg	14 mm/mg	–
Cc1c(-c2csc(N)n2)c(C(=O)Nc2ccccc2)nn1-c1ccccc1	13 mm/mg	0 mm/mg	18 mm/mg	13 mm/mg	–
